# Test results as given in ChEMBL document CHEMBL1144711, “Polyaminohydroxamic acids and polyaminobenzamides as isoform selective histone deacetylase inhibitors” (J Med Chem, 2008).
# pIC50, pKi: −log10 of the molar value.
# What was measured:
# HCT-116 [1] = test: Cytotoxicity against human HCT116 cells assessed as cell viability after 96 hrs by MTS reduction assay; type: functional, cell-based; conditions: HCT-116, 96 h
# HCT-116 [2] = test: Increase in acetylated alpha tubulin level in human HCT116 cells at 10 uM after 24 hrs relative to control; type: functional
# Method in brief: (§1)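 HCT116 cells adhered overnight, then exposed to 10 μM compound for 24 h. Cells lysed in HEPES pH 7.9/NaCl/Triton buffer with protease inhibitors at 4 °C. 30 μg total protein per lane run on 10% Bis-Tris gels and blotted with antibodies to AcH3, AcH4, p21waf1 or acetylated α-tubulin, with α-actin also probed. Infrared fluorescent secondaries used for quantification; single determinations reported as fold increase.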
# HCT-116 [3] = test: Increase in acetylated histone H4 level in human HCT116 cells at 10 uM after 24 hrs relative to control; type: functional; method in brief: as §1
# [4] = molecular target: T1, Histone deacetylase (Homo sapiens) (UniProt Q13547+O15379+Q9UBN7+Q92769+Q9UQL6+Q8WUI4+Q9BY41+Q96DB2+P56524+Q9UKV0+Q969S8); conditions: HeLa, at 1 µM
# HCT-116 [5] = test: Increase in p21waf1 re-expression in human HCT116 cells at 10 uM after 24 hrs relative to control; type: functional; method in brief: as §1
# HCT-116 [6] = test: Increase in acetylated histone H3 level in human HCT116 cells at 10 uM after 24 hrs relative to control; type: functional; method in brief: as §1
# [7] = molecular target: T2, Protein deacetylase HDAC6 (Homo sapiens) (UniProt Q9UBN7); test: Inhibition of human recombinant HDAC6; conditions: concentration not given here
# T2 sequence (whole entry): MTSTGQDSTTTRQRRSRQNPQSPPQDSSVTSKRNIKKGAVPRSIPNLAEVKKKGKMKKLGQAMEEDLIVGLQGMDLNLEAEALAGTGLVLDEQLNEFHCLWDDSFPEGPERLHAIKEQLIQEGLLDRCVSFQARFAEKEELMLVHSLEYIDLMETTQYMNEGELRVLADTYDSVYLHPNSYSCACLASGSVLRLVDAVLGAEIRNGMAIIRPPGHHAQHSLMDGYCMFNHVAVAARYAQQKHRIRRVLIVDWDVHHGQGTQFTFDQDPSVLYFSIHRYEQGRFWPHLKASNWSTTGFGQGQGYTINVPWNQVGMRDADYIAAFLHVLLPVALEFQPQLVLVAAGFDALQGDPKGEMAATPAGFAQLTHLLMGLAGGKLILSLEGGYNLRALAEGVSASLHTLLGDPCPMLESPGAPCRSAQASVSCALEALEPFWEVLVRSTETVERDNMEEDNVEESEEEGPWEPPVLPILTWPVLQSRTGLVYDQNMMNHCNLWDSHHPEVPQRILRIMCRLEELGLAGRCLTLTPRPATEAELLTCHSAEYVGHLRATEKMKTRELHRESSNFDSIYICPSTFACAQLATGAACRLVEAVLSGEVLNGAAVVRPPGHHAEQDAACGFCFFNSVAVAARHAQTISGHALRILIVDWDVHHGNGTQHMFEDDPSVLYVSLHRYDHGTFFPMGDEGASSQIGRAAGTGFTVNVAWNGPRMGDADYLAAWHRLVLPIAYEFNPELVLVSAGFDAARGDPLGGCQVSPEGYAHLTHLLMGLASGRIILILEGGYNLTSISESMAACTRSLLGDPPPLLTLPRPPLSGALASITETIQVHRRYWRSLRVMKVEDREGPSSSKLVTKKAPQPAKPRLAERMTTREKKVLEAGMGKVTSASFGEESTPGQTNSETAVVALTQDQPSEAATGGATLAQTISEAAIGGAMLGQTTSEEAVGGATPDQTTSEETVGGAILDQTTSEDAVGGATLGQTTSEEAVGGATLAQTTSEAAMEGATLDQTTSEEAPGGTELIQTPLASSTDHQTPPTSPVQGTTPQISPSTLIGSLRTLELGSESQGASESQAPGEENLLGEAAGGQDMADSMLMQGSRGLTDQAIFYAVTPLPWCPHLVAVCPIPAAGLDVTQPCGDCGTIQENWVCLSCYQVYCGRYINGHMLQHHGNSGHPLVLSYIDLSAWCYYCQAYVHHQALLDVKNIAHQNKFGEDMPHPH
# [8] = molecular target: Histone deacetylase 3 (Homo sapiens) (UniProt O15379); test: Inhibition of human recombinant HDAC3; conditions: concentration not given here
# Chain of Histone deacetylase 3 (Homo sapiens) (O15379 whole entry): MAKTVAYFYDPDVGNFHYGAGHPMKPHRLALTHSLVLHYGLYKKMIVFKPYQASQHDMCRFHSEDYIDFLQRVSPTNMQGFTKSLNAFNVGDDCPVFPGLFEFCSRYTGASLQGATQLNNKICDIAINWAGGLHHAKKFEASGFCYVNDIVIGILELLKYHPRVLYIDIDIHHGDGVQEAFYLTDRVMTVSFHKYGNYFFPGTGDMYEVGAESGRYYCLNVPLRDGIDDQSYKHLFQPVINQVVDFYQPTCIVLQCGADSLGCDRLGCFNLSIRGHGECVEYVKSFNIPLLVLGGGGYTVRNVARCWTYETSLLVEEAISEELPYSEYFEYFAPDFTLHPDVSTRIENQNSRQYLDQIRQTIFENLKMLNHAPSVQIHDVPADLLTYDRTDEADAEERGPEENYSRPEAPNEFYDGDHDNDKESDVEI
# HCT-116 [9] = test: Cytotoxicity against human HCT116 cells assessed as cell viability after 96 hrs by MTS reduction assay in presence of diamine oxidase inhibitor aminoguanidine; type: functional, cell-based; conditions: HCT-116, 96 h
# Method in brief: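 HCT116 cells in McCoy's 5A with 10% fetal calf serum, 37 °C, 5% CO2; 3000 cells/well seeded in triplicate and attached overnight. Medium replaced with fresh medium containing a range of compound concentrations for 96 h. CellTiter 96 One Solution MTS added for 1.5 h at 37 °C, absorbance read at 490 nm. Two separate experiments averaged to give IC50.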
# [10] = molecular target: T1, Histone deacetylase (Homo sapiens); test: Inhibition of human HDAC at 1 uM
# [11] = Inhibition of [14C]spermidine uptake at human polyamine transporter in ML1 cells; type: cell-based
# Method in brief: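 Competition for 14C-spermidine uptake in ML-1 acute myelogenous leukemia cells. Concentration-dependent spermidine uptake measured in the presence of 0.0, 10.0, 25.0 and 50.0 μM test compound.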
# [12] = molecular target: T1, Histone deacetylase (Homo sapiens); test: Inhibition of human HDAC in HeLa cells at 5 uM; type: cell-based
SMILES,pIC50 (HCT-116 [1]),Fold change (HCT-116 [2]),Fold change (HCT-116 [3]),inhibition [4] [%],Fold change (HCT-116 [5]),Fold change (HCT-116 [6]),inhibition [7] [%],inhibition [8] [%],pIC50 (HCT-116 [9]),inhibition [10] [%],pKi [11],inhibition [12] [%]
O=C(CCCCC(=O)NCCCNCCCCNCc1ccccc1-c1ccccc1)NO,< 4.00,89.01,17.4,71.3,2.01,3.34,–,–,–,–,–,–
CC(C)(C)c1ccc(CNCCCCNCCCNC(=O)CCCCCCCC(=O)NO)cc1,< 4.00,11.99,3.25,88.7,0.61,0,–,–,–,–,–,–
CC(C)(C)c1ccc(CNCCCCNCCCNC(=O)CCCCCC(=O)NO)cc1,< 4.00,253.25,20.84,–,2.33,21.49,99.7,99.1,–,–,–,–
CC(C)c1ccc(CNCCCCNCCCNC(=O)CCCCC(=O)NO)cc1,< 4.00,75.7,14.22,15.9,3.01,3.76,–,–,–,–,–,–
O=C(CCCCCCC(=O)NCCCNCCCCNCc1ccccc1-c1ccccc1)NO,< 4.00,36.3,7.82,38.6,1.64,5.19,–,–,–,–,–,–
CN(C)c1ccc(CNCCCCNCCCNC(=O)CCCCCCC(=O)NO)cc1,< 4.00,6.76,1.36,46.7,0.46,0,–,–,–,–,–,–
CN(C)c1ccc(CN(CCCNCCCCNCc2ccc(C(C)(C)C)cc2)C(=O)CCCCC(=O)NO)cc1,–,–,–,2,–,–,–,–,–,–,–,–
O=C(CCCCCCC(=O)NCCCNCCCNCCCNCCC(c1ccccc1)c1ccccc1)NO,< 4.00,–,–,55.2,–,–,–,–,–,–,–,–
O=C(CCCCCC(=O)NCCCNCCCCNCCC(c1ccccc1)c1ccccc1)NO,< 4.00,–,–,46.3,–,–,–,–,–,–,–,–
CC(C)c1ccc(CNCCCCNCCCNC(=O)CCCCCCC(=O)NO)cc1,< 4.00,11.98,4.74,41.4,0.86,0,–,–,–,–,–,–
CN(C)c1ccc(CN(CCCNCCCCN)C(=O)CCCCCCC(=O)NO)cc1,4.41,6.07,1.95,58.6,0.49,0,–,–,< 4.00,58.6,–,–
O=C(CCCCCCCC(=O)NCCCNCCCCNCCC(c1ccccc1)c1ccccc1)NO,< 4.00,–,–,54.6,–,–,–,–,–,–,–,–
O=C(CCCCCCCCC(=O)NCCCNCCCCNCCC(c1ccccc1)c1ccccc1)NO,< 4.00,1.97,0.95,73.9,0.41,0,–,–,–,–,–,–
O=C(CCCCC(=O)NCCCNCCCCNCCSc1ccccc1)NO,< 4.00,72.9,12.06,6.7,2.56,2.38,–,–,–,–,–,–
CC(C)(C)c1ccc(CNCCCCNCCCNC(=O)CCCC(=O)NCc2ccc(C(=O)Nc3ccccc3N)cc2)cc1,< 4.00,–,–,28,–,–,–,–,–,–,5.11,37.4
CC(C)(C)c1ccc(CNCCCCNCCCNC(=O)CCCCCCC(=O)NCc2ccc(C(=O)Nc3ccccc3N)cc2)cc1,< 4.00,2.27,1.12,30.8,2.55,1.19,11.7,1.3,–,–,–,51.2
Nc1ccccc1NC(=O)c1ccc(CNC(=O)CCCCCCC(=O)NCCCNCCCCNCCC(c2ccccc2)c2ccccc2)cc1,< 4.00,–,–,–,–,–,–,–,–,–,–,66.7
O=C(CCCCCCC(=O)NCCCNCCCCNCCSc1ccccc1)NO,< 4.00,101.36,11.68,16.5,1.98,0,–,–,–,–,–,–
